# Data as given in ChEMBL document CHEMBL2203029, “Discovery and Structural Modification of 1-Phenyl-3-(1-phenylethyl)urea Derivatives as Inhibitors of Complement” (ACS Med Chem Lett, 2012).
# Calls of active or inactive are those of the source. The rule behind the calls is not given here.
# Key:
# [1] = (§1) Inhibition of complement system in human fetal serum assessed as inhibition of hemolysis incubated for 1 hr by spectrophotometric analysis
# [2] = species on record: Homo sapiens; test: Inhibition of complement system in human fetal serum assessed as inhibition of hemolysis at 10 ug/mL incubated for 1 hr by spectrophotometric analysis
# [3] = species on record: Homo sapiens; test: Inhibition of complement system in human fetal serum assessed as inhibition of hemolysis at 100 ug/mL incubated for 1 hr by spectrophotometric analysis
# [4] = species on record: Homo sapiens; test: as §1
# [5] = Inhibition of lectin pathway in human serum assessed as inhibition of C9 deposition at 10 ug/mL incubated for 1 hr by ELISA; format: cell-free
# [6] = species on record: Homo sapiens; test: Inhibition of alternative complement system in human serum assessed as inhibition of C9 deposition at 10 ug/mL incubated for 1 hr by ELISA; format: cell-free
# [7] = species on record: Homo sapiens; test: Inhibition of classical complement system in human serum assessed as inhibition of C9 deposition at 10 ug/mL incubated for 1 hr by ELISA; format: cell-free
# [8] = Inhibition of lectin pathway in human serum assessed as inhibition of C9 deposition incubated for 1 hr by ELISA; format: cell-free
# Method in brief: (§2)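 Normal human serum was added to coated plates and incubated with a range of inhibitor concentrations. The coating set the pathway: IgM for the classical pathway, mannan for the lectin pathway, and zymosan for the alternative pathway. C3, C4 and C9 deposition were then measured on the plates.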
# [9] = Inhibition of alternative complement system in human serum assessed as inhibition of C9 deposition incubated for 1 hr by ELISA; format: cell-free; method in brief: as §2
# [10] = Inhibition of classical complement system in human serum assessed as inhibition of C9 deposition incubated for 1 hr by ELISA; format: cell-free; method in brief: as §2
# [11] = Inhibition of lectin pathway in human serum assessed as inhibition of C4 activation incubated for 1 hr by ELISA; format: cell-free; method in brief: as §2
# [12] = species on record: Homo sapiens; test: Inhibition of alternative complement system in human serum assessed as inhibition of C4 activation incubated for 1 hr by ELISA; format: cell-free; method in brief: as §2
# [13] = Inhibition of lectin pathway in human serum assessed as inhibition of C3 activation incubated for 1 hr by ELISA; format: cell-free; method in brief: as §2
# [14] = species on record: Homo sapiens; test: Inhibition of classical complement system in human serum assessed as inhibition of C4 activation incubated for 1 hr by ELISA; format: cell-free; method in brief: as §2
# [15] = species on record: Homo sapiens; test: Inhibition of alternative complement system in human serum assessed as inhibition of C3 activation incubated for 1 hr by ELISA; format: cell-free; method in brief: as §2
# [16] = species on record: Homo sapiens; test: Inhibition of classical complement system in human serum assessed as inhibition of C3 activation incubated for 1 hr by ELISA; format: cell-free; method in brief: as §2
SMILES,IC50 [1] [nM],also measured
CCOC(=O)COc1cc(NC(=O)N[C@@H](C)c2ccccc2)ccc1OC,6200,
COc1ccc(NC(=O)N[C@@H](C)c2ccc(C(F)(F)F)cc2)cc1OCCCC(C)C,,inhibition [2]: inactive
COc1ccc(NC(=O)N[C@@H](C)c2ccccc2)cc1OCC1CCCCC1,468,
COc1ccc(NC(=O)N[C@@H](C)c2ccccc2)cc1OC(C)C,10600,
CCCCOc1cc(NC(=O)N2CCCC2c2ccccc2)ccc1OC (configuration not stated),105,
COc1cccc(NC(=O)N[C@@H](C)c2ccccc2)c1,,inhibition [3]: inactive
COc1ccc(NC(=O)N[C@@H](C)c2ccccc2)cc1OCCN1CCCC1,,inhibition [3]: inactive
COc1ccc(NC(=O)N(C)[C@@H](C)c2ccccc2)cc1OCCCC(C)C,19,
N=C(N)c1cc2ccc(OC(=O)c3cccs3)cc2s1,10,
COc1ccc(NC(=O)N[C@@H](C)c2ccc(C#N)cc2)cc1OCCCC(C)C,1260,
COc1ccc(NC(=O)N(CCCO)[C@@H](C)c2ccccc2)cc1OCCCC(C)C,223,
C=C(C)COc1cc(NC(=O)N[C@@H](C)c2ccccc2)ccc1OC,7900,
COc1ccc(NC(=O)N[C@@H](C)c2ccc(Br)cc2)cc1OCCCC(C)C,3390,
CCCCCCCOc1cc(NC(=O)N[C@@H](C)c2ccccc2)ccc1OC,780,
CCC#CCOc1cc(NC(=O)N[C@@H](C)c2ccccc2)ccc1OC,244,
COc1ccc(NC(=O)N[C@@H](C)c2ccccc2)cc1,,inhibition [3]: inactive
COc1cc(NC(=O)N[C@@H](C)c2ccccc2)ccc1O,,inhibition [3]: 14.6%
COc1ccc(NC(=O)N[C@@H](C)c2ccccc2)cc1OCCN1CCCCC1,35500,
CCOc1ccc(NC(=O)N[C@@H](C)c2ccccc2)cc1OC,,inhibition [3]: inactive
C#CCOc1cc(NC(=O)N[C@@H](C)c2ccccc2)ccc1OC,8300,
COc1ccc(N(CCCO)C(=O)N[C@@H](C)c2ccccc2)cc1OCCCC(C)C,1580,
CCCCCOc1cccc(NC(=O)N[C@@H](C)c2ccccc2)c1,3200,
CCCCOc1cc(NC(=O)NCC(C)c2ccccc2)ccc1OC (configuration not stated),,inhibition [4]: inactive
COc1ccc(NC(=O)N[C@@H](C)c2ccccc2)cc1OCCC(C)C,630,
CCCCCCCCCCCCOc1cc(NC(=O)N[C@@H](C)c2ccccc2)ccc1OC,,inhibition [3]: inactive

SMILES,IC50 [1] [nM],also measured
COc1ccc(NC(=O)N(CC(O)CO)[C@@H](C)c2ccccc2)cc1OCCCC(C)C (some centres not stated),368,
COc1ccc(NC(=O)N[C@@H](C)c2cccc(Br)c2)cc1OCCCC(C)C,1320,
COc1ccc(NC(=O)N(CCCN)[C@@H](C)c2ccccc2)cc1OCCCC(C)C,7160,
COc1ccc(NC(=O)NCc2cccc3ccccc23)cc1OC,,inhibition [3]: inactive
CCCCCOc1cc(NC(=O)N[C@@H](C)c2ccccc2)ccc1OC,19,
CC#CCOc1cc(NC(=O)N[C@@H](C)c2ccccc2)ccc1OC,1590,
COc1ccc(NC(=O)N(C)Cc2ccccc2)cc1OC,,inhibition [3]: 43.8%
COc1ccc(NC(=O)N[C@@H](C)c2ccc([N+](=O)[O-])cc2)cc1OCCCC(C)C,1690,
COc1cc(NC(=O)N[C@@H](C)c2ccccc2)ccc1OCCNC(=O)OC(C)(C)C,,inhibition [3]: inactive
COc1ccc(NC(=O)N(CCO)[C@@H](C)c2ccccc2)cc1OCCCC(C)C,323,
C[C@H](NC(=O)Nc1cccnc1)c1ccccc1,,inhibition [3]: inactive
CCCOc1cc(NC(=O)N[C@@H](C)c2ccccc2)ccc1OC,353,
COc1ccc(NC(=O)N[C@@H](C)c2ccc(C(=O)O)cc2)cc1OCCCC(C)C,761,
CCCCCOc1cc(NC(=O)N[C@@H](C)c2ccccc2)cc(OC)c1,270,
CCCCCOc1cc(OC)ccc1NC(=O)N[C@@H](C)c1ccccc1,,inhibition [4]: inactive
C=CCOc1ccc(NC(=O)N[C@@H](C)c2ccccc2)cc1OC,,inhibition [3]: inactive
COc1ccc(NC(=O)N[C@@H](C)c2ccc(C)cc2)cc1OCCCC(C)C,327,
COc1ccc(NC(=O)N[C@@H](C)c2ccccc2)cc1OC,50000,
COc1ccc(NC(=O)N[C@@H](C)c2ccccc2[N+](=O)[O-])cc1OCCCC(C)C,368,
CCCCOc1cc(NC(=O)N[C@@H](C)c2ccccc2)ccc1OC,33,
CCCCOc1cc(NC(=O)NC2CCc3ccccc32)ccc1OC (configuration not stated),,inhibition [4]: inactive
COc1ccc(NC(=O)N[C@@H](C)c2ccccc2)cc1O,,inhibition [3]: 35.3%
COc1ccc(NC(=O)N[C@H](C)c2ccccc2)cc1OC,,inhibition [3]: 16.9%
COc1ccc(NC(=O)N[C@@H](C)c2cccc(O)c2)cc1OCCCC(C)C,77,
CCCCOc1cc(NC(=O)NCCC(C)c2ccccc2)ccc1OC (configuration not stated),,inhibition [4]: inactive

SMILES,IC50 [1] [nM],also measured
COc1ccc(NC(=O)N[C@@H](C)c2ccc(O)cc2)cc1OCCCC(C)C,139,
CCCCCCOc1cc(NC(=O)N[C@@H](C)c2ccccc2)ccc1OC,17,
COc1ccc(NC(=O)N[C@@H](C)c2ccc(F)cc2)cc1OCCCC(C)C,402,
COc1cc(NC(=O)N[C@@H](C)c2ccccc2)ccc1OCc1ccccc1,,inhibition [3]: inactive
CCCCCOc1cc(OC)c(NC(=O)N[C@@H](C)c2ccccc2)c(OC)c1,,inhibition [4]: inactive
C=CCOc1cc(NC(=O)N[C@@H](C)c2ccccc2)ccc1OC,1750,
COc1ccc(NC(=O)N[C@@H](C)c2ccccc2)cc1OCCCC(C)C,13,inhibition [5]: 90%; inhibition [6]: 90%; inhibition [7]: 90%; IC50 [8]: 4.46 µg/mL; IC50 [9]: 3.59 µg/mL; IC50 [10]: 3.68 µg/mL; inhibition [11]: inactive; inhibition [12]: inactive; inhibition [13]: inactive; inhibition [14]: inactive; inhibition [15]: inactive; inhibition [16]: inactive
COc1ccc(NC(=O)N[C@@H](C)c2ccccc2)cc1OCC(C)C,870,
COc1ccc(NC(=O)NCc2cccc(-c3ccccc3)c2)cc1OC,,inhibition [3]: inactive
CCOC(=O)COc1ccc(NC(=O)N[C@@H](C)c2ccccc2)cc1OC,,inhibition [3]: inactive
CCCCCOc1ccccc1NC(=O)N[C@@H](C)c1ccccc1,,inhibition [4]: inactive
CCCCOc1cc(NC(=O)N2CCCCC2c2ccccc2)ccc1OC (configuration not stated),,inhibition [4]: inactive
COc1ccc(NC(=O)N[C@@H](C)c2ccccc2)cc1OCc1ccccc1,,inhibition [3]: 32.7%
CCOc1cc(NC(=O)N[C@@H](C)c2ccccc2)ccc1OC,2860,
CCCCOc1cc(NC(=O)NC(CC)c2ccccc2)ccc1OC (configuration not stated),420,
COC(=O)c1ccc([C@H](C)NC(=O)Nc2ccc(OC)c(OCCCC(C)C)c2)cc1,535,
C[C@H](NC(=O)Nc1ccccc1)c1ccccc1,,inhibition [3]: inactive
CCCCCOc1ccc(OC)cc1NC(=O)N[C@@H](C)c1ccccc1,,inhibition [4]: inactive
COCCOc1cc(NC(=O)N[C@@H](C)c2ccccc2)ccc1OC,2000,
COc1ccc(N(C)C(=O)N(C)[C@@H](C)c2ccccc2)cc1OCCCC(C)C,,inhibition [3]: inactive
COc1ccc(NC(=O)N[C@@H](C)c2ccccc2)cc1OCC1CCCN(C)C1 (some centres not stated),3200,
C[C@H](NC(=O)Nc1ccc(Cl)cc1)c1ccccc1,,inhibition [3]: inactive
CCCCCCCCOc1cc(NC(=O)N[C@@H](C)c2ccccc2)ccc1OC,1290,
CCCCCCCCCCOc1cc(NC(=O)N[C@@H](C)c2ccccc2)ccc1OC,,inhibition [3]: inactive
COc1ccc(N(C)C(=O)N[C@@H](C)c2ccccc2)cc1OCCCC(C)C,540,
